Data published in ChEMBL document CHEMBL3397044, “Discovery and in vitro and in vivo profiles of N-ethyl-N-[2-[3-(5-fluoro-2-pyridinyl)-1H-pyrazol-1-yl]ethyl]-2-(2H-1,2,3-triazol-2-yl)-benzamide as a novel class of dual orexin receptor antagonist” (Bioorg Med Chem, 2015).
≈ marks a conversion by molar mass, not a printed value. Calls of active or inactive are those of the source. The rule behind the calls is not given here.

Tests used:
[1] = Volume of distribution in dog at 0.5 mg/kg, iv; format: ADME, organism-based, Canis lupus familiaris; parameters: dose 0.5 mg/kg, route intravenous; conditions: in vivo
How it was run: (§1)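 Male dogs given 0.5 mg/kg iv (n = 3). Vd and CL derived from the iv profile. T1/2 = ln2·Vd/CL.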

[2] = Half life in dog at 0.5 mg/kg, iv; format: ADME, organism-based, Canis lupus familiaris; parameters: dose 0.5 mg/kg, route intravenous; conditions: in vivo; how it was run: as §1
[3] = Solubility in pH 6.8 phosphate buffer; format: physicochemical
How it was run: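 Aqueous solubility measured in pH 6.8 phosphate buffer.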

[4] = Tmax in Sprague-Dawley rat at 10 mg/kg, po; format: ADME, organism-based; parameters: dose 10 mg/kg, route oral; conditions: in vivo
How it was run: (§2)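 Fasted male rats dosed orally at 10 mg/kg, and male dogs at 3 mg/kg (n = 3). Tmax read from the oral profile. F calculated against the iv arm (rat 2 mg/kg, dog 0.5 mg/kg).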

[5] = Clearance in dog at 0.5 mg/kg, iv; format: ADME, organism-based, Canis lupus familiaris; parameters: dose 0.5 mg/kg, route intravenous; conditions: in vivo; how it was run: as §1
Rattus norvegicus [6] = experiment: Sleep promoting effect in ip dosed free moving Wistar rat with chronically implanted electrodes assessed as by polysomnogram recordings method; conditions: read-out: MED
[7] = Ratio of drug level in CSF to plasma in Sprague-Dawley rat at 10 mg/kg, po
[8] = molecular target: T1, Orexin receptor type 2 (Rattus norvegicus) (UniProt P56719); experiment: Antagonist activity against rat OX2 receptor assessed as reduction in [Ala6,12]orexin-A-induced intracellular Ca2+ mobilization incubated for 30 mins by Fluo-4 AM dye based fluorescence assay; format: functional, cell-based
T1 sequence (whole entry): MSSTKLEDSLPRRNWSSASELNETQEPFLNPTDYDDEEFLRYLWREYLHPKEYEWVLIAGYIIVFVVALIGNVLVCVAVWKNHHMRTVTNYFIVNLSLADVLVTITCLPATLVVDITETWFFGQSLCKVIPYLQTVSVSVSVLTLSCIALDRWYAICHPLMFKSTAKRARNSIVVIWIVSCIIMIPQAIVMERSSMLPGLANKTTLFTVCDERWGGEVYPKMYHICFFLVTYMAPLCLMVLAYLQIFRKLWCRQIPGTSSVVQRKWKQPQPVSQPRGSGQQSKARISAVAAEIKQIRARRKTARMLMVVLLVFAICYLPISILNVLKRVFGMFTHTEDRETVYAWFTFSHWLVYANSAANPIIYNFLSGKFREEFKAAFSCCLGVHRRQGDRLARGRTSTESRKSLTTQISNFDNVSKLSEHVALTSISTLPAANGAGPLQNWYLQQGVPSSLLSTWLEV
How it was run: (§3)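 Cells seeded at 2.4 × 10⁴/well and cultured for 18 h. Compound added for 30 min at room temperature. Peak fluorescence minus basal was normalised to the maximal [Ala6,12]orexin-A response. Kb = IC50/(1+[L]/EC50). At least three independent runs in duplicate; mean ± SE.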

[9] = Drug metabolism in dog liver microsomes at 5 uM after 15 mins; format: ADME, Canis lupus familiaris; conditions: read-out: Drug metabolism
How it was run: (§4)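 Liver microsomes at 1 mg protein/mL with 5 µM compound, incubated 15 min. Value reported as percentage of compound metabolized.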

[10] = Ratio of drug level in brain to plasma in Sprague-Dawley rat at 10 mg/kg, po; conditions: read-out: BPR
[11] = Volume of distribution in Sprague-Dawley rat at 2 mg/kg, iv; format: ADME, organism-based; parameters: dose 2 mg/kg, route intravenous; conditions: in vivo
How it was run: (§5)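 Fasted male Sprague–Dawley rats (n = 3) given 2 mg/kg iv. Vd and CL taken from the iv profile. T1/2 calculated as ln2·Vd/CL.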

[12] = Drug excretion in rat urine; format: ADME; conditions: read-out: Drug excretion
[13] = Clearance in Sprague-Dawley rat at 2 mg/kg, iv; format: ADME, organism-based; parameters: dose 2 mg/kg, route intravenous; conditions: in vivo; how it was run: as §5
[14] = molecular target: T2, Orexin/Hypocretin receptor type 1 (Rattus norvegicus) (UniProt P56718); experiment: Antagonist activity against rat OX1 receptor assessed as reduction in [Ala6,12]orexin-A-induced intracellular Ca2+ mobilization incubated for 30 mins by Fluo-4 AM dye based fluorescence assay; format: functional, cell-based; how it was run: as §3
T2 sequence (whole entry): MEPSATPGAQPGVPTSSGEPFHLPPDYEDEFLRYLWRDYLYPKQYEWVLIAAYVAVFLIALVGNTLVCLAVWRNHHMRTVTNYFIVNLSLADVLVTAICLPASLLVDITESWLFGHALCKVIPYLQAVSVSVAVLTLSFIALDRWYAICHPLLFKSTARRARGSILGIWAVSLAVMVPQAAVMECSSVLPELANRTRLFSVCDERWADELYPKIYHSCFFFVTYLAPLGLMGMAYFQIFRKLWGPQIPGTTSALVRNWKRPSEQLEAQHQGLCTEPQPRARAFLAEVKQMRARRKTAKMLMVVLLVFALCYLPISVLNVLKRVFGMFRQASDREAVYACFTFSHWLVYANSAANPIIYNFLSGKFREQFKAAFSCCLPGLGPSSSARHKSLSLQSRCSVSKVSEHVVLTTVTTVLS

Rattus norvegicus [15] = experiment: Sleep promoting effect in free moving Wistar rat with chronically implanted electrodes assessed as reduction in latency until total sleep at 3 to 30 mg/kg, ip by polysomnogram recordings method; format: functional, organism-based
How it was run: (§6)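 Male Wistar rats, 10 weeks old, implanted under pentobarbital with frontal and parietal EEG screw electrodes plus EMG. Recovered ≥7 days, then singly housed and acclimated, tethered and freely moving. Dosed ip between 18:50 and 19:00, before lights-off. EEG filtered 0.16–30 Hz, EMG 5.3–1000 Hz, scored in 8-s epochs. Sleep latency = first 15 consecutive sleep epochs. Analysed over 2 h; n = 8–10; Dunnett or Steel tests.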

[16] = Drug excretion in rat bile; format: ADME, tissue-based; conditions: read-out: Drug excretion
[17] = Half life in Sprague-Dawley rat at 2 mg/kg, iv; format: ADME, organism-based; parameters: dose 2 mg/kg, route intravenous; conditions: in vivo; how it was run: as §5
[18] = system: Ribosyldihydronicotinamide dehydrogenase (NQO2) (Homo sapiens); experiment: Binding affinity to MT3 receptor (unknown origin) at 10 uM
Rattus norvegicus [19] = experiment: Sleep promoting effect in free moving Wistar rat with chronically implanted electrodes assessed as increase in duration of REM sleep at 10 and 30 mg/kg, ip after 2 hrs by polysomnogram recordings method; format: functional, organism-based; parameters: dose 30 mg/kg; how it was run: as §6
[20] = Drug metabolism in human liver microsomes at 5 uM after 15 mins; format: ADME; conditions: read-out: Drug metabolism; how it was run: as §4
[21] = Oral bioavailability in dog at 3 mg/kg; format: ADME, organism-based, Canis lupus familiaris; conditions: in vivo; how it was run: as §2
[22] = Drug metabolism in rat liver microsomes at 5 uM after 15 mins; format: ADME; conditions: read-out: Drug metabolism; how it was run: as §4
[23] = Cmax in free moving Wistar rat with chronically implanted electrodes 3 mg/kg, ip after 0.33 hrs; format: ADME, organism-based; parameters: dose 3 mg/kg, route intraperitoneal; conditions: in vivo
Rattus norvegicus [24] = experiment: Toxicity in Sprague-Dawley rat assessed as effect on rotarod performance at 3 to 30 mg/kg, ip administered 30 mins prior to the test by rotarod test; conditions: in vivo, 0.5 h
[25] = Oral bioavailability in Sprague-Dawley rat at 10 mg/kg; format: ADME, organism-based; conditions: in vivo; how it was run: as §2
Rattus norvegicus [26] = experiment: Sleep promoting effect in free moving Wistar rat with chronically implanted electrodes assessed as increase in duration of NREM sleep at 10 and 30 mg/kg, ip by polysomnogram recordings method; format: functional, organism-based; parameters: dose 30 mg/kg; how it was run: as §6
[27] = Tmax in dog at 3 mg/kg, po; format: ADME, organism-based, Canis lupus familiaris; parameters: dose 3 mg/kg, route oral; conditions: in vivo; how it was run: as §2

Vd [1]: 0.745 L/kg | half-life [2]: 57.7 min | solubility [3]: 30.2 µg/mL (≈ 74.5 µM) | Tmax [4]: 50 min | clearance [5]: 9.97 mL/min/kg | Kp [7]: 0.06 | Kb [8]: 6.06 nM | metabolised at 0.25 h, 5 µM [9]: 7.3% | Kp [10]: 0.17 | Vd [11]: 1.71 L/kg | dose excreted [12]: 0.4% | clearance [13]: 66 mL/min/kg | Kb [14]: 5.08 nM | dose excreted [16]: 0.2% | half-life [17]: 17.9 min | Activity [18]: 66% | metabolised at 0.25 h, 5 µM [20]: 24.1% | bioavailability [21]: 80.2% | metabolised at 0.25 h, 5 µM [22]: 79.9% | Cmax [23]: 728 nM | bioavailability [25]: 14.9% | Tmax [27]: 40 min
Compound: CCN(CCn1ccc(-c2ccc(F)cn2)n1)C(=O)c1ccccc1-n1nccn1
minimal effective dose (Rattus norvegicus [6]): 3 mg/kg | Activity (Rattus norvegicus [15]): Dose-dependent effect | Activity (Rattus norvegicus [19]): inactive | Activity (Rattus norvegicus [24]): Non-toxic | Activity (Rattus norvegicus [26]): Active
